According to ChEMBL document CHEMBL3286368, “Delayed and Prolonged Histone Hyperacetylation with a Selective HDAC1/HDAC2 Inhibitor” (ACS Med Chem Lett, 2014):

Columns and labels:
[1] = biological target: Voltage-gated inwardly rectifying potassium channel KCNH2 (Homo sapiens, UniProt Q12809); experiment: Binding affinity to human ERG
Histone deacetylase 1 = Histone deacetylase 1 (Homo sapiens, UniProt Q13547); format: cell-based, HEK293F
HCT-116 = experiment: cells; format: functional, Homo sapiens; conditions: Homo sapiens, HCT-116, 72 h
[2] = Solubility of the compound; format: physicochemical
Method in brief: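 Solubility determined on the bis-HCl salt, reported in mg/mL.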

Chain of Histone deacetylase 1 (Q13547 whole entry): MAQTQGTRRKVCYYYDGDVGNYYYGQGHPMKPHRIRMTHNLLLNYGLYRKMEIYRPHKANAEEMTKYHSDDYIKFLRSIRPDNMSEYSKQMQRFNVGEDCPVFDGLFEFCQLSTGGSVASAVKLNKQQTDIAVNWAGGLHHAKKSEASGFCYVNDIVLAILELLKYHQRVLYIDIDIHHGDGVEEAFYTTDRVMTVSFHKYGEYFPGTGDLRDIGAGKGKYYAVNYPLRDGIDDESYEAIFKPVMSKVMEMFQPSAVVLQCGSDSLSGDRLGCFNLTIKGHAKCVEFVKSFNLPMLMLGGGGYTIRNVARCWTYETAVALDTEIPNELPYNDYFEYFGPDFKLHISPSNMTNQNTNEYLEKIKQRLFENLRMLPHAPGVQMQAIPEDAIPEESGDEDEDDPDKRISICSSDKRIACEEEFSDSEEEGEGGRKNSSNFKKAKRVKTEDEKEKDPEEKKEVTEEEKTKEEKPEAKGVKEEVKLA
Chain of Voltage-gated inwardly rectifying potassium channel KCNH2 (Q12809 whole entry): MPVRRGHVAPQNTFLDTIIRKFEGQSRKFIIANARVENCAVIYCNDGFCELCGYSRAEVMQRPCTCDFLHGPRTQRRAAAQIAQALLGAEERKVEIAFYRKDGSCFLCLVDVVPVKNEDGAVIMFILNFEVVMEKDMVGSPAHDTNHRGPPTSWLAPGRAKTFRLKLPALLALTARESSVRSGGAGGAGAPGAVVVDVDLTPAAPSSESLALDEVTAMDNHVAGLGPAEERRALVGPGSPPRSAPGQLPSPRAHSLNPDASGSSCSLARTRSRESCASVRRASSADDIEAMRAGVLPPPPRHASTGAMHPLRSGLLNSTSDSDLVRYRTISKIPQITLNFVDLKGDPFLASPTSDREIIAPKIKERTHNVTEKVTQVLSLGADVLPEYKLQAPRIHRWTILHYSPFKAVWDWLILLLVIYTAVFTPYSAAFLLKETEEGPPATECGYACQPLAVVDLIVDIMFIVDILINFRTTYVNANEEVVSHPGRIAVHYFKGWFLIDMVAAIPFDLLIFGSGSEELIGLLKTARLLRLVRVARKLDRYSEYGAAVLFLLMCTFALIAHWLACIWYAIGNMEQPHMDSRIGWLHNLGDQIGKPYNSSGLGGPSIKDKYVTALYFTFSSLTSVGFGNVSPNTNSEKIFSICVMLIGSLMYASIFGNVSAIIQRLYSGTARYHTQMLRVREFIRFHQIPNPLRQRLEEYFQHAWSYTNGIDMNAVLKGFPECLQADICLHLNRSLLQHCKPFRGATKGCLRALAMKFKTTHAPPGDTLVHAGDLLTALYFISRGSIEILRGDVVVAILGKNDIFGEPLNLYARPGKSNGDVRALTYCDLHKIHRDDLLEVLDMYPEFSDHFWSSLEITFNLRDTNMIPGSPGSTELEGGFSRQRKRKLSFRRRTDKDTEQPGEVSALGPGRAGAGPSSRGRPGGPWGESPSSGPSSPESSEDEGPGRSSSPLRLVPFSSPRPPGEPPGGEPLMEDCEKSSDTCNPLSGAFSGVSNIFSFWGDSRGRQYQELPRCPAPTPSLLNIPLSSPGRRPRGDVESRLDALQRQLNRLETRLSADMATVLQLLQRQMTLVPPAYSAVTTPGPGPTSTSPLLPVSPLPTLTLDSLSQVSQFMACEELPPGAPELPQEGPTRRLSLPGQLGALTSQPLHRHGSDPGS

IC50 (Histone deacetylase 1) [nM] | GI50 (HCT-116) [nM] | solubility [2] [µg/mL] | Compound | Ki [1] [nM]
20 | 710 | – | Nc1ccc(-c2ccc(F)cc2)cc1NC(=O)c1ccc(N2CCC3(CC2)CNC(=O)O3)nc1 | 620
18 | 2120 | – | Cn1cc(-c2ccc(N)c(NC(=O)c3ccc(N4CCC5(CC4)CNC(=O)O5)nc3)c2)cn1 | > 10000
11 | 270 | – | Nc1ccc(-c2ccsc2)cc1NC(=O)c1ccc(N2CCC3(CC2)CNC(=O)O3)nc1 | > 30000
17 | 490 | – | Nc1ccc(-c2ccccc2)cc1NC(=O)c1ccc(N2CCC3(CC2)CNC(=O)O3)nc1 | 3400
– | – | 1300 | Cl.Nc1ccc(-c2cccs2)cc1NC(=O)c1ccc(N2CCC3(CC2)CNC(=O)O3)nc1 | –

Further lines, the compound ahead of its results:

Compound | IC50 (Histone deacetylase 1) [nM] | GI50 (HCT-116) [nM] | solubility [2] [µg/mL] | Ki [1] [nM]
Nc1ccccc1NC(=O)c1ccc(N2CCC3(CC2)CNC(=O)O3)nc1 | 580 | 5080 | – | > 10000
Cn1cnc(-c2ccc(N)c(NC(=O)c3ccc(N4CCC5(CC4)CNC(=O)O5)nc3)c2)c1 | 51 | 4650 | – | > 10000
Cc1csc(-c2ccc(N)c(NC(=O)c3ccc(N4CCC5(CC4)CNC(=O)O5)nc3)c2)c1 | 14 | 890 | – | 2000
